The target in one assay is P2Y1 receptor. The settings on record: competitive antagonist of the P2Y1 receptor; cited from earlier work.
The subject of a further assay is human platelets. Put plainly: ADP-induced aggregation of human washed platelets. The class given is cell-based. Particulars: 1 μM, ADP 5 μM. An outline of the steps:
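Washed human platelets: donor blood spun 175×g, 15 min, 37 °C; platelet-rich plasma spun 1570×g, 15 min; pellet washed twice in Tyrode's (pH 7.3, 0.35% human serum albumin); resuspended 3×10^5/μL with 0.02 U/mL apyrase, kept at 37 °C. Extent measured as maximum curve height above baseline.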

For another assay, the target named is hP2Y1 receptor (Homo sapiens, UniProt P47900). Put plainly: [125I]MRS2500 radioligand binding at hP2Y1 receptor in Sf9 insect cell membranes. Particulars: for binding to the P2Y1 receptor (in words): [125I]MRS2500 binding; for fold weaker in binding than shortest homologue 20: comparison of Ki values.

The values that follow come from PMC2912410 (Bioconjugate chemistry, 2010).

Entries after “also recorded” stand apart in the source; their conditions may differ.

Sequence of hP2Y1 receptor (P47900 whole entry): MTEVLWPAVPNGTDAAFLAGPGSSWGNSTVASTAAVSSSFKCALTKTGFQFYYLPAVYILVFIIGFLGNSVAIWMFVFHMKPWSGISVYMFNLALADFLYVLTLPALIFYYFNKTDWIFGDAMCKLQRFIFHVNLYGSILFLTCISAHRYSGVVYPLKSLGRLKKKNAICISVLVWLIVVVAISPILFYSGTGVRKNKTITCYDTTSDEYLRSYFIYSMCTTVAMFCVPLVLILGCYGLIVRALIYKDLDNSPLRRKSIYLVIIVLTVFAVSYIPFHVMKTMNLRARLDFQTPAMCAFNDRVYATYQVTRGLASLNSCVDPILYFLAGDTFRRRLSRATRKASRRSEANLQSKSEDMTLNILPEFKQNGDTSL

For the molecule `CNc1ncnc2c1ncn2[C@H]1C[C@H](OP(=O)(O)O)[C@@H](COP(=O)(O)O)O1` [Compound 1, N^6-methyl-2′-deoxyadenosine-3′,5′-bisphosphate], at P2Y1 receptor, the Kb is 102 nM.
As to `CNc1nc(I)nc2c1ncn2[C@H]1C[C@H](OP(=O)(O)O)[C@]2(COP(=O)(O)O)C[C@H]12` [Compound 2, (1′R,2′S,4′S,5′S)-4-(2-iodo-6-methylamino-purin-9-yl)-1-[(phosphato)-methyl]-2-(phosphato)-bicyclo[3.1.0]hexane], the “inhibition of platelet aggregation (in words)” value in the assay with human platelets is recorded as “completely inhibited aggregation”.
Take `CNc1nc(C#CCCCC(=O)NCCNC(=O)CCCCCNC(=O)CCCCC2SCC3NC(=O)NC32)nc2c1ncn2[C@H]1C[C@H](OP(=O)(O)O)[C@]2(COP(=O)(O)O)C[C@H]12` (stereo partly drawn) [Compound 18, (1'R,2'S,4'S,5'S)-4-{2-[6-(6-Oxo-6-(2-(6-(5-(2-oxohexahydro-1H-thieno[3,4-d]imidazol-4-yl)pentanamido)hexanamido)ethylamino)hex-1-ynyl)]-6-methylaminopurin-9-yl}-1-[(phosphato)-methyl]-2-(phosphato)-bicyclo[3.1.0]hexane]: the “binding to the P2Y1 receptor (in words)” value on hP2Y1 receptor is “more potent in binding than the shorter analogue 17”.
Regarding `CNc1nc(C#CCCCCc2cn(CCNC(C)=O)nn2)nc2c1ncn2[C@H]1C[C@H](OP(=O)(O)O)[C@]2(COP(=O)(O)O)C[C@H]12` [Compound 22, (1'R,2'S,4'S,5'S)-4-{2-[(6-(2-Acetamidoethyl)-1H-1,2,3-triazol-4-yl)-hex-1-yn-1-yl]-6-methylaminopurin-9-yl}-1-[(phosphato)-methyl]-2-(phosphato)-bicyclo[3.1.0]hexane], the “fold weaker in binding than shortest homologue 20” value at hP2Y1 receptor is listed as 20 – 30 fold.
Take `CNc1nc(C#CCCCCCc2cn(CCNC(C)=O)nn2)nc2c1ncn2[C@H]1C[C@H](OP(=O)(O)O)[C@]2(COP(=O)(O)O)C[C@H]12` [Compound 23, (1'R,2'S,4'S,5'S)-4-{2-[(7-(2-Acetamidoethyl)-1H-1,2,3-triazol-4-yl)-hept-1-yn-1-yl]-6-methylaminopurin-9-yl}-1-[(phosphato)-methyl]-2-(phosphato)-bicyclo[3.1.0]hexane]: the “fold weaker in binding than shortest homologue 20” value at hP2Y1 receptor is 20 – 30 fold.
In the case of “(1'R,2'S,4'S,5'S)-4-{2-[(6-(6-(4-(Fluorosulfonyl)phenethylamino)-6-oxohex-1-ynyl)]-6-methylaminopurin-9-yl}-1-[(phosphato)-methyl]-2-(phosphato)-bicyclo[3.1.0]hexane [Compound 19]”, the “binding to the P2Y1 receptor (in words)” value on hP2Y1 receptor was “not appreciably potent; also recorded: weak in binding”.
Turning to “(1'R,2'S,4'S,5'S)-4-{2-[(6-(6-Oxo-6-(2-(5-(2-oxohexahydro-1H-thieno[3,4-d]imidazol-4-yl)pentanamido)ethylamino)hex-1-ynyl)-1-propynyl]-6-methylaminopurin-9-yl}-1-[(phosphato)-methyl]-2-(phosphato)-bicyclo[3.1.0]hexane [Compound 17]”, the “binding to the P2Y1 receptor (in words)” value at hP2Y1 receptor is given as “weak in binding”.
